Measured values: ChEMBL document CHEMBL1124042, “Synthesis and potential antipsychotic activity of 1H-imidazo[1,2-c]pyrazolo[3,4-e]pyrimidines” (J Med Chem, 1988)

What was measured:
Rattus norvegicus = experiment: Inhibition of Sidman avoidance in rats after peroral administration; type: functional; settings: po
How it was run: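 Continuous (Sidman) avoidance responding in rats with oral dosing. At least three doses per drug, four animals per dose. ED50 reported ± SEM.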

D(2) dopamine receptor = D(2) dopamine receptor (Rattus norvegicus, UniProt P61169); experiment: Displacement of [3H]haloperidol from Dopamine receptor D2 in rat brain; type: tissue-based
Sequence of D(2) dopamine receptor (P61169 whole entry): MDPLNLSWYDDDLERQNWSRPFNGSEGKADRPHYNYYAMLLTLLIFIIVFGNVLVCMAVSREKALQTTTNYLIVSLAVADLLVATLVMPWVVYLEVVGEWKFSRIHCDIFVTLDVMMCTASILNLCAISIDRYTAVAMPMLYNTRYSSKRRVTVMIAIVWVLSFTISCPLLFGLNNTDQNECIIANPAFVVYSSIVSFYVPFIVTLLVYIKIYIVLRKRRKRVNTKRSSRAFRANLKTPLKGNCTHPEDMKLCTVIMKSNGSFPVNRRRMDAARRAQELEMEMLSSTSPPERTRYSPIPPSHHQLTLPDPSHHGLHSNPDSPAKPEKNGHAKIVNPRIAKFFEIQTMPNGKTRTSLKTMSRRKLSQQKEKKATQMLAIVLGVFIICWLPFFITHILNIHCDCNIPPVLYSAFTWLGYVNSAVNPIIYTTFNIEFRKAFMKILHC

[1] = Displacement of [3H]flunitrazepam from GABA-A benzodiazepine receptor of rat brain
How it was run: (§1)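 Rat brain radioligand displacement binding. IC50 values (μM) were derived by nonlinear regression from four or five concentrations of compound.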

Mus musculus = experiment: Inhibition of locomotor activity in mouse after intraperitoneal administration; type: functional; settings: Mus musculus, ip; read-out: ED50
[2] = target: Serotonin 2 (5-HT2) receptor (Rattus norvegicus, UniProt P30994+P08909+P14842); experiment: Displacement of [3H]spiroperidol from 5-hydroxytryptamine 2 receptor in rat brain; type: tissue-based; how it was run: as §1
[3] = target: Muscarinic acetylcholine receptor; experiment: Displacement of [3H]quinuclidinyl benzilate(QNB) from Muscarinic acetylcholine receptor in rat brain; type: tissue-based; how it was run: as §1
[4] = target: Beta-2 adrenergic receptor (Rattus norvegicus, UniProt P10608); experiment: Displacement of [3H]DHA (Dihydroalprenolol) from beta-2 adrenergic receptor in rat brain; type: tissue-based; how it was run: as §1
Sequence of Beta-2 adrenergic receptor (P10608 whole entry): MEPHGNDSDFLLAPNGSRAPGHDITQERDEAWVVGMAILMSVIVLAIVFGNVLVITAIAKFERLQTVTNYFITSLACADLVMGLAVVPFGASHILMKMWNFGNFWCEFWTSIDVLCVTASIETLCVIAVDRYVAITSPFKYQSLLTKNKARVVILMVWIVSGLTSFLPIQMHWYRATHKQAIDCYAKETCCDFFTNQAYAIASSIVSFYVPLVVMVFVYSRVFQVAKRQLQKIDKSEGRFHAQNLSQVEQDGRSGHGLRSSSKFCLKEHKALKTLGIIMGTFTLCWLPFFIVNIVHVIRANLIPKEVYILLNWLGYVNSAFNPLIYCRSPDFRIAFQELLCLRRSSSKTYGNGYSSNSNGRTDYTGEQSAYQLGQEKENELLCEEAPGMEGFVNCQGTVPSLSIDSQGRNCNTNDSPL

[5] = target: T1, Adrenergic receptor alpha-2 (Rattus norvegicus, UniProt P22086+P19328+P22909); experiment: Displacement of [3H]clonidine from alpha-2 adrenergic receptor in rat brain; type: tissue-based; how it was run: as §1
T1 sequence (P22086 whole entry): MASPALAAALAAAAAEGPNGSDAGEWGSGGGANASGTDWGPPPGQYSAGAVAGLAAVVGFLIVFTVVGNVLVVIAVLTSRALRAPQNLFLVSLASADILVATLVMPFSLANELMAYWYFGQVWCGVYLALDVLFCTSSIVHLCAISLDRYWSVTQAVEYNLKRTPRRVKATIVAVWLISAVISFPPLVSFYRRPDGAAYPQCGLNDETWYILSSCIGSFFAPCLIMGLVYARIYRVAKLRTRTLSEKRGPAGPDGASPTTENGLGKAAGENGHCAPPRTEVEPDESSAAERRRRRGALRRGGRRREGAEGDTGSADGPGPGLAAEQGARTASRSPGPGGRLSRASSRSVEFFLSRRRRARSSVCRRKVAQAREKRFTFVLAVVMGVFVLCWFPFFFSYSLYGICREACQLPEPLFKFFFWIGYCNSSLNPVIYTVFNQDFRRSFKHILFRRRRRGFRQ
T1 sequence (P19328 whole entry): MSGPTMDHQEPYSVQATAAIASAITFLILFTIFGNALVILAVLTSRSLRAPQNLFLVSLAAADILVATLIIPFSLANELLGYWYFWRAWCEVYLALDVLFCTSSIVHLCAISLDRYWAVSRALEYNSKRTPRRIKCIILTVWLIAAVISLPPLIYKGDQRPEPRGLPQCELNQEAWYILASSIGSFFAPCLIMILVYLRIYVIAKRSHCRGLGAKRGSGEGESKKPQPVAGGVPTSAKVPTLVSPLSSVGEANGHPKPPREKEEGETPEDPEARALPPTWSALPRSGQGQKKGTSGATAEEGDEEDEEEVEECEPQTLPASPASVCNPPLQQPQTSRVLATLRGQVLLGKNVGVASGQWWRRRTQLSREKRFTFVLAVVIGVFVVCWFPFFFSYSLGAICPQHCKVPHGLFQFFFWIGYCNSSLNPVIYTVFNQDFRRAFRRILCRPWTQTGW
T1 sequence (P22909 whole entry): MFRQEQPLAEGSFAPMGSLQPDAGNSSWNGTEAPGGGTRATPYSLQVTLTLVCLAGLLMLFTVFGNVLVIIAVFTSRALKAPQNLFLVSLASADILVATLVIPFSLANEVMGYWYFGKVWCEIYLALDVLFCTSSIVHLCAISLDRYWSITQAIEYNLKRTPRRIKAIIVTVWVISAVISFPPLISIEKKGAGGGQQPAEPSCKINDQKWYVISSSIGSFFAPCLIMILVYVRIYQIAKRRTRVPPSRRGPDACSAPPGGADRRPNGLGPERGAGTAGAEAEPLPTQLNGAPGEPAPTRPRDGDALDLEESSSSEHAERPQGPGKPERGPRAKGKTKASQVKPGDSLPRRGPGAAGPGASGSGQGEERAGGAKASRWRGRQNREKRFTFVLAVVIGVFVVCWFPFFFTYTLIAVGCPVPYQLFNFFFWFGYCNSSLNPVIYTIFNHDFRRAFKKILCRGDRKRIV

[6] = target: Serotonin 1 (5-HT1) receptor (Rattus norvegicus, UniProt P28564+P30940+P19327+P28565); experiment: Displacement of [3H]5-HT from serotonin-1 neurotransmitter receptor in rat brain; type: tissue-based; how it was run: as §1

IC50 (D(2) dopamine receptor): > 10 µM
IC50 [1]: > 1 µM
IC50 [2]: > 10 µM
IC50 [3]: > 10 µM
IC50 [4]: > 10 µM
IC50 [5]: > 10 µM
IC50 [6]: > 10 µM
Compound: CCC1CN2C(C)=Nc3c(C)nn(C)c3C2=N1 (centres undefined)
ED50 (Rattus norvegicus): 19.2 mg/kg
ED50 (Mus musculus): 23.7 mg/kg
